Source: ChEMBL document CHEMBL4184319, “Fluorescent-Labeled Selective Adenosine A2B Receptor Antagonist Enables Competition Binding Assay by Flow Cytometry” (J Med Chem, 2018)
Active and inactive are the calls of the source. The calls are words filed in the database; no cut-off is given here.

Experiments:
Adenosine receptor A1 = biological target: T1, Adenosine receptor A1 (Homo sapiens, UniProt P30542); assay: Displacement of [3H]CCPA from recombinant human adenosine A1 receptor expressed in CHO cell membranes after 90 mins by liquid scintillation counting method
T1 sequence (P30542 whole entry): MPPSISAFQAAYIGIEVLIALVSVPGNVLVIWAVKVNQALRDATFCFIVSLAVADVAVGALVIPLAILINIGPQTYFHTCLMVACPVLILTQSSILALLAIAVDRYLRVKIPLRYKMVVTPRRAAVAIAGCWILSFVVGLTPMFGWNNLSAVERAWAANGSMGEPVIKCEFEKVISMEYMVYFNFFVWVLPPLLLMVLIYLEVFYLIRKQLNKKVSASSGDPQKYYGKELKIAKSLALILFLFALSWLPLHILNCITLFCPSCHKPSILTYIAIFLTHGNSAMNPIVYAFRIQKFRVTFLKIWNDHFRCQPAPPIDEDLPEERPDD
Method in brief: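 [³H]CCPA (1 nM) used with rat brain cortical or human A1-CHO membranes, 90 min at rt. Membranes pre-incubated 10-15 min with ADA 0.12 IU/mL. Nonspecific binding defined with 10 µM CADO. Compounds dissolved in DMSO, 2.5 % final. Filtration on GF/B filters with ice-cold Tris-HCl washes, then scintillation counting. Curves used 6-7 concentrations spanning 3 log units. At least three experiments, in duplicate (human) or triplicate (rat).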

Adenosine receptor A2a = Adenosine receptor A2a (Homo sapiens, UniProt P29274); assay: Displacement of [3H]MSX-2 from recombinant human adenosine A2A receptor expressed in HEK cell membranes after 30 mins by liquid scintillation counting method
Method in brief: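 [³H]MSX-2 (1 nM) used with rat striatal or human A2A-HEK membranes, 30 min at rt. Membranes pre-incubated 10-15 min with ADA 0.12 IU/mL. Nonspecific binding defined with 10 µM CGS15943. DMSO 2.5 % final. GF/B filtration, then scintillation counting. Curves used 6-7 concentrations over 3 log units. At least three experiments, in duplicate (human) or triplicate (rat).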

Adenosine receptor A2b [1] = biological target: T2, Adenosine receptor A2b (Homo sapiens, UniProt P29275); assay: Displacement of [3H]PSB-603 from recombinant human adenosine A2B receptor expressed in CHO cell membranes after 75 mins by liquid scintillation counting method
T2 sequence (P29275 whole entry): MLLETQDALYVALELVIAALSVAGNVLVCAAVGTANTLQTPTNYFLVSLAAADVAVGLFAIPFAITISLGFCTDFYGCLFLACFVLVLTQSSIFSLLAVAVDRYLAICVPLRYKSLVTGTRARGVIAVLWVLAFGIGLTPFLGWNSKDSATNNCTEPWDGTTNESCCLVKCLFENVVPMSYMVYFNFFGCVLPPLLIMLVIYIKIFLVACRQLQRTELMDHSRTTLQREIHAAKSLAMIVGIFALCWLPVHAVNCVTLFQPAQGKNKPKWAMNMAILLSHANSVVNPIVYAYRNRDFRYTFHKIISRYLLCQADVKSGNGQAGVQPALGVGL
Method in brief: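 [³H]PSB-603 (0.3 nM) used with CHO membranes expressing human, mouse or rat A2BAR, 75 min at rt. Membranes pre-incubated 10-15 min with ADA 0.12 IU/mL. Nonspecific binding defined with 10 µM DPCPX. DMSO 2.5 % final. Filtration on GF/B with ice-cold 50 mM Tris-HCl pH 7.4 containing 0.1 % BSA, then scintillation counting. Curves used 6-7 concentrations over 3 log units. At least three experiments.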

Adenosine receptor A3 = biological target: T3, Adenosine receptor A3 (Homo sapiens, UniProt P0DMS8); assay: Displacement of [3H]PSB-11 from recombinant human adenosine A3 receptor expressed in CHO cell membranes after 45 mins by liquid scintillation counting method
T3 sequence (P0DMS8 whole entry): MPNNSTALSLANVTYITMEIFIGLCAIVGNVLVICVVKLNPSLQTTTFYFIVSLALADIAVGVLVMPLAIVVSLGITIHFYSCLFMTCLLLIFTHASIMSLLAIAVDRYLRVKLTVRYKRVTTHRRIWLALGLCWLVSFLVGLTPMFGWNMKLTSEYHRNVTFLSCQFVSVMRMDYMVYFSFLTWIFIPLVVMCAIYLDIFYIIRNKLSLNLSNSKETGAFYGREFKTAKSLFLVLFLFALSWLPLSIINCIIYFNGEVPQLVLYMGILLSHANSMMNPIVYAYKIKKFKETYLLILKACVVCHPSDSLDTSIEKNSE
Method in brief: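 Human A3-CHO membranes incubated with [³H]PSB-11 (1 nM) for 45 min at rt, after 10-15 min pre-incubation with ADA 0.12 IU/mL. Nonspecific binding defined with 100 µM R-PIA. DMSO 2.5 % final. GF/B filtration, then scintillation counting. Curves used 6-7 concentrations over 3 log units. At least three experiments in duplicate.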

[2] = Selectivity ratio of Ki for adenosine A2A receptor in rat brain striatal membranes to Ki for recombinant human adenosine A2B receptor expressed in CHO cell membranes; format: cell-based
Homo sapiens [3] = organism: Homo sapiens; assay: Selectivity ratio of Ki for recombinant human adenosine A2A receptor expressed in HEK cell membranes to Ki for recombinant human adenosine A2B receptor expressed in CHO cell membranes; format: cell-based
[4] = Selectivity ratio of Ki for recombinant human adenosine A2A receptor expressed in HEK cell membranes to Ki for recombinant mouse adenosine A2B receptor expressed in CHO cell membranes; format: cell-based
Rattus norvegicus = organism: Rattus norvegicus; assay: Selectivity ratio of Ki for adenosine A2A receptor in rat brain striatal membranes to Ki for recombinant rat adenosine A2B receptor expressed in CHO cell membranes; format: cell-based
Homo sapiens [5] = organism: Homo sapiens; assay: Selectivity ratio of Ki for recombinant human adenosine A3 receptor expressed in CHO cell membranes to Ki for recombinant human adenosine A2B receptor expressed in CHO cell membranes; format: cell-based
Adenosine receptor A2b [6] = biological target: T2, Adenosine receptor A2b; assay: Antagonist activity at recombinant human adenosine A2B receptor expressed in CHO cell membranes assessed as inhibition of NECA-induced cAMP accumulation preincubated for 1 hr followed by NECA induction measured after 5 mins in presence of [3H]cAMP and bovine cAMP-binding protein by liquid scintillation counting method; format: functional
Method in brief: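 CHO cells stably expressing human A2BAR, pre-incubated with antagonist dilutions for 1 h at 37°C, then stimulated with NECA (10 µM final) for 5 min at 37°C. Reaction stopped with hot (90 °C) lysis solution (4 mM EDTA, 0.01 % Triton X100). cAMP quantified by radioactive competition with [³H]cAMP and bovine adrenal cAMP-binding protein. Response expressed as % of NECA response without antagonist. Means ± SEM, three independent experiments in duplicate.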

[7] = biological target: T4, Adenosine receptor A2b (Homo sapiens) (UniProt P29275); assay: Binding affinity to recombinant human adenosine A2B receptor expressed in CHO cell membranes at 100 nM after 15 mins in presence of PSB-603 by confocal microscopic method; format: cell-based
T4 sequence (whole entry): T2 sequence (P29275 whole entry)
Method in brief: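 Live CHO cells stably expressing human A2BAR (or wild-type CHO as control) grown on chambered coverslips to about 80 % confluency. Incubated with fluorescent ligand (100 nM) for 15 min at 37°C, alone or after 30 min pre-incubation with PSB-603 (100 nM) or DPCPX (1 µM). Confocal laser scanning imaging with identical settings across conditions. Three similar experiments.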

Adenosine receptor A2a, sequence (P29274 whole entry): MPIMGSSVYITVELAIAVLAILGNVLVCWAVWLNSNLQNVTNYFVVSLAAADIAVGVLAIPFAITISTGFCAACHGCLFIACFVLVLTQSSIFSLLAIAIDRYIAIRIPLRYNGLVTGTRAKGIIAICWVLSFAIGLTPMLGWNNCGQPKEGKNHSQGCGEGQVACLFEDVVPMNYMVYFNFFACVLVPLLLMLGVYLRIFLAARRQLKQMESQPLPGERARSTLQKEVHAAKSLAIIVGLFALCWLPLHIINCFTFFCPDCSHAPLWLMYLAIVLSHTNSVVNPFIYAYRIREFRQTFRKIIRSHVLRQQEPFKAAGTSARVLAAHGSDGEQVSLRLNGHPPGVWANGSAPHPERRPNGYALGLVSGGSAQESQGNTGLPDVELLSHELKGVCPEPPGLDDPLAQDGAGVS

Ki (Adenosine receptor A1): ≥ 10000 nM | Ki (Adenosine receptor A2a): > 10000 nM | Ki (Adenosine receptor A2b [1]): 1.83 nM | Ki (Adenosine receptor A3): > 10000 nM | IC50 (Adenosine receptor A2b [6]): 262 nM | Activity [7]: inactive
SMILES: CCCn1c(=O)[nH]c2nc(-c3ccc(OCC(=O)NCCC4=C5C(C)=CC(C)=[N+]5[B-](F)(F)n5c(C)cc(C)c54)cc3)[nH]c2c1=O
Ratio Ki [2]: > 150 | Ratio Ki (Homo sapiens [3]): > 150 | Ratio Ki [4]: > 1000 | Ratio Ki (Rattus norvegicus): > 150 | Ratio Ki (Homo sapiens [5]): > 1000
